In data set [1] the test system is Rattus norvegicus. Put plainly: Inhibition of cocaine-induced conditioned place preference in rat assessed as time spent in the chamber at 300 mg/kg, ip administered 2.5 hrs prior to cocaine-challenge measured after 12 days for 15 mins (reference value: 7.1 +/- 0.6 mins). Particulars: route intraperitoneal. Format: functional.
The test system of data set [2] is Rattus norvegicus. Put plainly: Toxicity in Wistar albino rat assessed as mortality at 200 mg/kg, ip measured up to 3 weeks. Particulars: in vivo, 504 h. Also on record: dose 200 mg/kg, route intraperitoneal. The class given is organism-based. Summed up: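 Mixed-sex Wistar albino rats, 15 per group, dosed ip once daily with drug in 0.9% saline. Monitored for mortality, moribundity, clinical signs, feed intake and body weight. Animals in distress over 24 h were euthanized. Some received food supplements or ip fluids during the first 3 weeks.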

Data set [3] deals with Rattus norvegicus. In words: Retinotoxicity in Wistar albino rat assessed as increase rod implicit time at 200 mg/kg, ip administered QD for 45 to 90 days relative to control. The class given is toxicity, organism-based. Set-up: dose 200 mg/kg, route intraperitoneal. The conditions noted are these: in vivo. In a few lines: (§1)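 Wistar albino rats, 9 weeks old at the start and of both sexes, received one i.p. injection daily for 45 or 90 days. The dose was in 0.9% saline made fresh weekly, against a saline vehicle group. After a 5–7 day washout and at least 12 h of dark adaptation, pupils were dilated (tropicamide 1%, phenylephrine 10%). ERG was then recorded from both eyes under ketamine/xylazine.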

The test system of data set [4] is Rattus norvegicus. In words: Retinotoxicity in Wistar albino rat assessed as increase mesopic implicit time at 200 mg/kg, ip administered QD for 45 to 90 days relative to control. The class given is toxicity, organism-based. Set-up: dose 200 mg/kg, route intraperitoneal. Particulars: in vivo.
Data set [5] has as its system Rattus norvegicus. Put plainly: Retinotoxicity in Wistar albino rat assessed as increase cone implicit time at 200 mg/kg, ip administered QD for 45 to 90 days relative to control. Particulars: in vivo. Set-up: dose 200 mg/kg, route intraperitoneal. Format: toxicity, organism-based. In a few lines: as §1
In data set [6] the test system is Rattus norvegicus. In words: Retinotoxicity in female Wistar albino rat assessed as reduction in 10 Hz flicker ERG at 200 mg/kg, ip administered QD for 45 days by electroretinogram analysis relative to control. Format: toxicity, organism-based. Also on record: dose 200 mg/kg, route intraperitoneal. The conditions noted are these: in vivo, 1080 h.
The test system of data set [7] is Rattus norvegicus. Put plainly: Retinotoxicity in female Wistar albino rat assessed as reduction in 10 Hz flicker ERG at 200 mg/kg, ip administered QD for 90 days by electroretinogram analysis relative to control. Set-up: dose 200 mg/kg, route intraperitoneal. The class given is toxicity, organism-based. The conditions noted are these: in vivo, 2160 h.
The test system of data set [8] is Rattus norvegicus. Put plainly: Retinotoxicity in male Wistar albino rat assessed as reduction in 10 Hz flicker ERG at 200 mg/kg, ip administered QD for 45 days by electroretinogram analysis relative to control. The class given is toxicity, organism-based. Also on record: dose 200 mg/kg, route intraperitoneal. Particulars: in vivo, 1080 h.
Data set [9] concerns Rattus norvegicus. In words: Retinotoxicity in male Wistar albino rat assessed as reduction in 10 Hz flicker ERG at 200 mg/kg, ip administered QD for 90 days by electroretinogram analysis relative to control. Particulars: in vivo, 2160 h. Format: toxicity, organism-based. Also on record: dose 200 mg/kg, route intraperitoneal.

With `C=CC(N)CCC(=O)O` (centres undefined) [VIGABATRIN], the Time in the data set on Rattus norvegicus [1] is on record as 7.9 min. Besides, the Activity result with Rattus norvegicus [2], in the data set on Rattus norvegicus [3], in the data set on Rattus norvegicus [4], in the data set with Rattus norvegicus [5], in the data set on Rattus norvegicus [6] and with Rattus norvegicus [7] was “Toxic” in each case. For the same molecule, the Activity result with Rattus norvegicus [8] and in the data set with Rattus norvegicus [9] was “Toxic” throughout.

(Values after ChEMBL document CHEMBL2203122 (J Med Chem, 2012).)
